For orientation: IC50 means the concentration that inhibits the measured activity by half. Broadly, the Kd is the constant that tells how readily two partners part at equilibrium.

The text below walks through data of ChEMBL document CHEMBL4184152, “Thioether-stapled macrocyclic inhibitors of the EH domain of EHD1” (Bioorg Med Chem, 2018).

Calls of active or inactive are those of the source. The calls are words filed in the database; no cut-off is given here. Where a SMILES comes first, the peptide text is derived from it. Bounds are passed on as bounds.

The target in experiment [1] is T1, EH domain-containing protein 1 (Homo sapiens) (UniProt Q9H4M9).
T1 sequence (whole entry): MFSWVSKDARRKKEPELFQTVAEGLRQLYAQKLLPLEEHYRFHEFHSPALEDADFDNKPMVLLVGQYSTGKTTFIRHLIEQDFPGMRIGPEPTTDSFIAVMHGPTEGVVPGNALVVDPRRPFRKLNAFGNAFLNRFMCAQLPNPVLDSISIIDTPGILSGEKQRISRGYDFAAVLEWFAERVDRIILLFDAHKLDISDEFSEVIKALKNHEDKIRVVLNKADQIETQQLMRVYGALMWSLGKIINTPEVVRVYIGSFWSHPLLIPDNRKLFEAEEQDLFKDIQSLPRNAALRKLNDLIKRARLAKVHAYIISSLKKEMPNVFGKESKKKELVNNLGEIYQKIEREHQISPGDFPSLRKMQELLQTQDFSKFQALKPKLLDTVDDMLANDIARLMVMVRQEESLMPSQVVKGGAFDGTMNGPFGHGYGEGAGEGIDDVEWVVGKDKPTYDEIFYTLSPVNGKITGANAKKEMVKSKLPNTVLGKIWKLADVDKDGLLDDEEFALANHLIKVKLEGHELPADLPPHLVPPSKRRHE
The experiment is described as follows: Inhibition of EHD1-EH in human HeLa cells assessed as reduction in internalized transferrin-488 recycling at 50 uM measured after 60 mins by pulse-chase method. The experiment is classed as cell-based. Summed up: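 HeLa cells were grown in DMEM/10% FBS to 80% confluence, then starved 30 min in DMEM with 0.5% BSA. Cells got a 60-min pulse with Tf-488 (25 µg/mL), with inhibitor present. A 30-min chase followed with 2 mg/mL unlabeled transferrin plus inhibitor, 0.2% DMSO final. Cells were washed in cold PBS, trypsinized and fixed. Flow cytometry counted 10,000 live cells; 50 µM primaquine was the positive control.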

In experiment [2] the target is T2, Epidermal growth factor receptor substrate 15 (Homo sapiens, UniProt P42566).
T2 sequence (P42566 whole entry): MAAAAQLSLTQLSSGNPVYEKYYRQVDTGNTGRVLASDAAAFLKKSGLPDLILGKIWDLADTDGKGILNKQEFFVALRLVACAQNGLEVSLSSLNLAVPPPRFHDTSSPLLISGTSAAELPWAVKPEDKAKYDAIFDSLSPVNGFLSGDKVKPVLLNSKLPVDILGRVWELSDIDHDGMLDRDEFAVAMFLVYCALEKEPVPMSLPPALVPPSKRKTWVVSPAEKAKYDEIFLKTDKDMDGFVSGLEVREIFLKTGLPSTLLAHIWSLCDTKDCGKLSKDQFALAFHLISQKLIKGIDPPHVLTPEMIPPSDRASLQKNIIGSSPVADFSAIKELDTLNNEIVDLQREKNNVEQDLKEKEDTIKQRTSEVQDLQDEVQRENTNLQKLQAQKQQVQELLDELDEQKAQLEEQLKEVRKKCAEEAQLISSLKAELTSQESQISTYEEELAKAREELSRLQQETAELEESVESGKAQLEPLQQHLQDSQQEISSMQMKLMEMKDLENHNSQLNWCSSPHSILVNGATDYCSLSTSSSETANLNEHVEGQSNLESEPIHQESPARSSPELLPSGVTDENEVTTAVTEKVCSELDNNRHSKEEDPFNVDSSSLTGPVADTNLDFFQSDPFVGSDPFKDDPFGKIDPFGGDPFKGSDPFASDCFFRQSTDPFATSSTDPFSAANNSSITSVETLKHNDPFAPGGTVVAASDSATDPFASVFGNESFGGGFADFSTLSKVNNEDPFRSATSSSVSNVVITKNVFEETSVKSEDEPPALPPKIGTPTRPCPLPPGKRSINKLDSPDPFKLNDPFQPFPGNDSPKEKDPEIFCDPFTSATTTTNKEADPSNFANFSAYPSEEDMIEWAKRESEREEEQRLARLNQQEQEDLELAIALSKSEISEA
Description: Binding affinity to GST-fused Eps15 EH2 domain (unknown origin) expressed in Escherichia coli BL21 cells under high salt condition by fluorescence polarization assay. Summed up: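 Eps15-EH2 protein concentration was set by A280 using an extinction coefficient of 13980 M-1cm-1. Binding of fluorescein-labeled peptides to Eps15-EH2 was measured in an FP direct binding format with varying protein concentration.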
For orientation: Fluorescence polarisation rises when a labelled molecule tumbles more slowly, as on binding a larger partner.

Experiment [3] concerns the target T3, EH domain-containing protein 1 (Homo sapiens, UniProt Q9H4M9).
T3 sequence (Q9H4M9 whole entry): T1 sequence (whole entry)
The experiment is described as follows: Binding affinity to GST-fused EHD1 EH domain (unknown origin) expressed in Escherichia coli BL21 cells measured after 1 hr in presence of 150 mM NaCl by fluorescence polarization assay. Summed up: (§1)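 NaCl was 15 mM or 150 mM. Polarization was read 1 h after probe addition and re-read later to confirm equilibrium. Kd came from curve fits; technical triplicates, three independent experiments.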

The target of experiment [4] is T3, EH domain-containing protein 1. Description: Binding affinity to GST-fused EHD1 EH domain (unknown origin) expressed in Escherichia coli BL21 cells measured after 1 hr in presence of 15 mM NaCl by fluorescence polarization assay. Summed up: as §1
For a further experiment, the species on record is Homo sapiens. The experiment is described as follows: Selectivity ratio of IC50 for GST-fused Eps15 EH2 domain (unknown origin) expressed in Escherichia coli BL21 cells to IC50 for GST-fused EHD1 EH domain (unknown origin).

Take `COc1cc(NC(C)CCCN)c2ncccc2c1` (configuration not stated): the inhibition result in experiment [1] was “Active”.

For the compound `CC(=O)N(CCCC[C@@H]1NC(=O)CNC(=O)[C@H](CCC(=O)O)NC(=O)[C@H](CCC(=O)O)NC(=O)[C@H](Cc2ccccc2)NC(=O)[C@@H]2CCCN2C(=O)[C@H](CC(N)=O)NC(=O)[C@H](Cc2ccc(O)cc2)NC1=O)C(=O)c1ccccc1-c1c2ccc(=O)cc-2oc2cc(O)ccc12` (HELM PEPTIDE1{E.E.G.[CC(=O)N(CCCC[C@H](N[*:1])C(=O)[*:2])C(=O)c1ccccc1-c1c2ccc(=O)cc-2oc2cc(O)ccc12].Y.N.P.F}$PEPTIDE1,PEPTIDE1,1:R1-8:R2$$$V2.0), in experiment [2], the IC50 was more than 100 µM. Also, the figures for the Kd in experiment [3] and in experiment [4] were 15.1 µM and 3 µM, respectively. Also, the Ratio IC50 in the experiment listed under Homo sapiens stood at 15.

As to `NC(=O)C[C@@H]1NC(=O)[C@H](Cc2ccc(O)cc2)NC(=O)CNC(=O)CNC(=O)[C@H](CCC(=O)O)NC(=O)[C@H](CCC(=O)O)NC(=O)[C@H](Cc2ccccc2)NC(=O)[C@@H]2CCCN2C1=O` (HELM PEPTIDE1{Y.N.P.F.E.E.G.G}$PEPTIDE1,PEPTIDE1,1:R1-8:R2$$$V2.0), the inhibition result in experiment [1] was “inactive”.

As for `C#CCCC(=O)N[C@H]1CSCc2ccc(cc2)CSCCNC(=O)[C@H](CCC(=O)O)NC(=O)[C@H](CCC(=O)O)NC(=O)[C@H](Cc2ccccc2)NC(=O)[C@@H]2CCCN2C(=O)[C@H](CC(N)=O)NC(=O)[C@H](Cc2ccc(O)cc2)NC1=O` (HELM PEPTIDE1{[C#CCCC(=O)[*:2]].C.Y.N.P.F.E.E}|CHEM1{[c1cc(C[*:1])ccc1CSCCN[*:2]]}$PEPTIDE1,CHEM1,2:R3-1:R1|PEPTIDE1,CHEM1,8:R2-1:R2$$$V2.0), the inhibition entry in experiment [1] was “inactive”.
